Data from ChEMBL document CHEMBL1142709, “Discovery and evaluation of 2-anilino-5-aryloxazoles as a novel class of VEGFR2 kinase inhibitors” (J Med Chem, 2005).

Columns and labels:
[1] = Inhibition of basic FGF-induced proliferation of human umbilical vein endothelial cells; assay type: functional, cell-based; conditions: Endothelial cell
[2] = Half life in rats dosed at […] iv in 10% HP-alpha-cyclodextrin in 0.05 M acetic acid and 10 mg/kg po in 0.5% HPMCw/0.1% Tween 80 (n=3); assay type: ADME, organism-based; conditions: rat, in vivo
[3] = Half life in dogs dosed at 1 mg/kg iv in 40% […] and 1 mg/kg po in 0.5% HPMC w/0.1%Tween 80 (n=2); assay type: ADME, organism-based, Canis lupus familiaris; conditions: dog, in vivo
Summary of the method: (§1)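 Male beagle dogs (n = 2). IV 1 mg/kg in 40% SBE-β-cyclodextrin and oral gavage 1 mg/kg in 0.5% HPMC/0.1% Tween 80, dose volume 0.5 mL/kg. Plasma precipitated with four volumes of acetonitrile and analysed by HPLC/MS. Parameters are averages of two dogs.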

[4] = Distribution at steady state was determined in dogs dosed at […] and 1 mg/kg po in 0.5% HPMC w/0.1%Tween 80 (n=2); assay type: ADME, organism-based, Canis lupus familiaris; conditions: dog, in vivo, iv, read-out: Vdss
[5] = Distribution at steady state was determined in rats dosed at […] iv in 10% HP-alpha-cyclodextrin in 0.05 M acetic acid and 10 mg/kg po in 0.5% HPMCw/0.1% Tween 80 (n=3); assay type: ADME, organism-based; conditions: rat, in vivo, read-out: Vdss
[6] = Bioavailability of compound was determined in dogs dosed at 1 mg/kg iv in 40% […] and 1 mg/kg po in 0.5% HPMC w/0.1%Tween 80 (n=2); assay type: ADME, organism-based, Canis lupus familiaris; conditions: dog, in vivo; summary of the method: as §1
[7] = Bioavailability of compound was determined in rats dosed at […] iv in 10% HP-alpha-cyclodextrin in 0.05 M acetic acid and 10 mg/kg po in 0.5% HPMCw/0.1% Tween 80 (n=3); assay type: ADME, organism-based; conditions: rat, in vivo
[8] = tested on: HT-29; test: In vitro inhibition of human colon tumor HT-29 cell proliferation; assay type: functional, cell-based
[9] = Area under concentration time curve in mice following oral administration of an aqueous solution of the bis-mesylate salt of the compound; assay type: ADME; conditions: mouse, in vivo
Summary of the method: (§2)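 Male CD mice (n = 2) given the bis-mesylate salt as an aqueous solution at 100 mg/kg by oral gavage, dose volume 10 mL/kg. Plasma taken from blood kept on wet ice, stored at -20 °C, protein-precipitated with four volumes of acetonitrile and analysed by HPLC/MS.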

[10] = Peak plasma concentration in mice following oral administration of an aqueous solution of the bis-mesylate salt of the compound; assay type: ADME, organism-based; set-up: route oral; conditions: mouse; summary of the method: as §2
[11] = Time at which peak plasma concentration is attained in mice following oral administration of an aqueous solution of the bis-mesylate salt of the compound; assay type: ADME, organism-based; conditions: mouse; summary of the method: as §2

`c1ccc(Nc2ncc(-c3ccccc3)o2)cc1` [GW549390X] gave an IC50 [1] of 24 µM.
In the case of `CCS(=O)(=O)c1ccc(OC)c(Nc2ncc(-c3cccc(-c4ccccn4)c3)o2)c1.CS(=O)(=O)O`, the half-life [2] is reported as 1.6 h, the half-life [3] is reported as 3.5 h and the Vd [4] is reported as 3.74 L/kg. For the same compound, the Vd [5] was 1.03 L/kg, the bioavailability [6] was 7% and the bioavailability [7] was 11%.
Compound `COc1cc2/c(=N/c3ccc(Br)cc3F)nc[nH]c2cc1OCC1CCN(C)CC1` [VANDETANIB] has an IC50 [1] of 1.2 µM.
With `CCS(=O)(=O)c1ccc(OC)c(Nc2ncc(-c3cccc(-c4ccccc4Cl)c3)o2)c1` the IC50 [1] was 1.1 µM.
For `Clc1ccc(Nc2nnc(Cc3ccncc3)c3ccccc23)cc1` [VATALANIB], the IC50 [1] was 25 µM.
`CCS(=O)(=O)c1ccc(OC)c(Nc2ncc(-c3cccc(-c4ccccn4)c3)o2)c1` gave an IC50 [8] of 4.5 µM, an AUC [9] of 102 µg·h/mL and a Cmax [10] of 35 µM. The Tmax [11] was 4 h and the IC50 [1] was 5.8 µM.
